Experimental data from different studies.
Compare with care: the assays were run in different laboratories. pEC50, pIC50, pKd, pKi: −log10 of the molar value.
ABHD6: Monoacylglycerol lipase ABHD6 (ABHD6, Homo sapiens, UniProt Q9BV23)
DRD4: D(4) dopamine receptor (DRD4, Homo sapiens, UniProt P21917)

CN(C(=O)Oc1nsnc1N1CCCCC1)C1CCCCCCC1
pIC50 (ABHD6; enzyme activity; inhibitor; fluorescence; lysate): 7.14

O=P(O)(O)Oc1ccccc1OP(=O)(O)O
pKi (Signal transducer and activator of transcription 6, SH2 (Homo sapiens, UniProt P42226); ligand displacement; FP): 4.74

O=C(Nc1cccc(-c2ccn3c(CC4CC4)nnc3c2C(F)(F)F)c1)c1ccc(S(=O)(=O)F)cc1
pEC50 (Metabotropic glutamate receptor 8 (GRM8, Homo sapiens, UniProt O00222); calcium signal; agonist): < 4.30

C[C@@H](NC(=O)C[C@@H](N)Cc1ccc(O)cc1)C(=O)NCC(=O)N[C@@H](Cc1ccccc1)C(=O)NNC(=O)[C@H](Cc1ccccc1)NC(=O)CNC(=O)[C@@H](C)NC(=O)C[C@@H](N)Cc1ccc(O)cc1
pIC50 (Mu-type opioid receptor (Oprm1, Rattus norvegicus, UniProt P33535); ligand displacement; radioligand): 6.87

CN(Cc1ccc(NC(=O)C2=Cc3cc(-c4ccc(OCCCF)cc4)ccc3CCC2)cc1)C1CCOCC1
pKi (5-hydroxytryptamine receptor 5A (HTR5A, Homo sapiens, UniProt P47898); ligand displacement; radioligand): 5.30

C=C1CC1CC(=O)SCCNC(=O)CCNC(=O)[C@H](O)C(C)(C)COP(=O)(O)OP(=O)(O)OC[C@H]1O[C@@H](n2cnc3c(N)ncnc32)[C@H](O)[C@@H]1OP(=O)(O)O (mixture of isomers)
pKd (IVD (Homo sapiens, UniProt P26440); binding; absorbance): ~4.65

C[C@H](N)Cn1ncc2ccc3c(c21)CCCO3
pIC50 (D(4) dopamine receptor (DRD4, Homo sapiens, UniProt P21917, del265-296); ligand displacement; radioligand): < 4.00

OC(c1ccc(F)cc1)C(F)(F)CCN1CCC(O)(c2ccc(Cl)cc2)CC1 (racemic)
pKi (DRD4; cell-free assay; radioligand): 7.29

CN(C(=O)Oc1nsnc1N1CCOCC1)C1CCCCCCC1
pIC50 (ABHD6; enzyme activity; inhibitor; fluorescence; lysate): 7.36

COc1cc(C(=O)N2CC[C@@H](O)[C@@H](N)C2)cc2nc(-c3cc4ccccc4n3CC3CC3)n(C)c12
pEC50 (Nuclear receptor subfamily 1 group I member 2 (NR1I2, Homo sapiens, UniProt O75469); reporter gene; agonist; luciferase): < 4.30

CCCCOc1ccc(C(=O)CCN2CCCCC2)cc1
pIC50 (DRD4; ligand displacement; radioligand): 5.39

CN(C(=O)Oc1nsnc1N1CCCCC1)C1CCCCCC1
pIC50 (ABHD6; enzyme activity; inhibitor; fluorescence; lysate): 7.37

CC(=O)N[C@@H](CO)C(=O)N[C@@H](Cc1ccccc1)C(=O)N[C@@H](CCC(=O)O)C(=O)N[C@@H](Cc1ccccc1Cl)C(=O)N1CCC[C@H]1C(=O)N1CCC[C@H]1C(=O)N1CCC[C@H]1C(=O)N1CCC[C@H]1C(=O)N[C@H](C(=O)N[C@@H](CCC(=O)O)C(=O)N[C@@H](CC(=O)O)C(=O)N[C@@H](CCC(=O)O)C(=O)N[C@@H](CC(C)C)C(N)=O)[C@@H](C)O
pKd (Vasodilator-stimulated phosphoprotein (VASP, Homo sapiens, UniProt P50552); binding; fluorescence): 5.82
